In PubChem BioAssay AID504383 (The Scripps Research Institute Molecular Screening Center, 2011):
The campaign covered roughly 2,500 compounds. About 1,200 (48%) were called active.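 How the source made its calls: active means mean activation above the low control average plus 3 SD, as set in the primary screen (cut at about 12% in these data); inactive means the rest.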 So high a share suggests a set chosen from earlier hits. This is one part of the list.

The compounds below were run against Troponin I, cardiac muscle (Homo sapiens) + Troponin T, cardiac muscle (Homo sapiens) + Troponin C, slow skeletal and cardiac muscles (Homo sapiens) (UniProt P19429+P45379+P63316) (assay: cardiac RTF calcium sensitivity activators, confirmation, biochemical, IANBD-TnC fluorescence, triplicate (AID 504383;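 further: 0% = DMSO at 0.472 mM calcium and 100% = DMSO at 2.9 mM calcium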)). Conditions: IANBD-labeled cardiac RTF, Ca2+ sensitivity fluorescence; at 7.2 µM; active compounds read high; scaled from EC20 to saturating calcium; tested at EC20 calcium, 0.472 mM.
How it was run: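 Material: labelled regulated thin filaments; Reagent: 0.472 mM calcium; Incubation: 15 min compound incubation with filaments at 25 °C; Detection: filament fluorescence intensity; Evaluation: fluorescence increase normalised to calcium controls; Benchmarks: low control EC20 calcium, high control EC100 calcium.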

Row | Compound | activation
1 | COC(=O)c1c(-c2ccc(OC)c(OC)c2)csc1N | 13% (active)
2 | COc1ccc2[nH]c(C)c(CCN(Cc3cccs3)C(=S)Nc3ccc(F)cc3)c2c1 | 12.4% (active)
3 | COc1ccc2nc(C)cc(NCc3ccc(F)cc3)c2c1 | 10.7% (inactive)
4 | O/C=c1\ccc2cccc3nc(C(F)(F)F)nc1c23 | 5010% (active)
5 | Cc1cc(S(=O)(=O)N2CCCC(C(=O)Nc3ccc(C(=O)O)cc3)C2)ccc1Cl (stereo not drawn) | 41.5% (active)
6 | CCCCCCn1c(=O)[nH]c2nc3cc(N)c(C)cc3nc2c1=O | 158% (active)
7 | Cc1ccc2c(C(=O)CN3CCC(C(N)=O)CC3)c(C)[nH]c2c1 | 16.3% (active)
8 | CC(=O)N(C)c1ccc(C(O)(C(F)(F)F)C(F)(F)F)cc1 | 30.4% (active)
9 | CCCCNc1ccc2c3c(cccc13)C(=O)N(CCCC)C2=O | 5.54% (inactive)
10 | Cc1nnc(NC(=O)c2sc3nc(-c4cccs4)cc(C(F)(F)F)c3c2N)s1 | 9.99% (inactive)
11 | COc1ccc(/C=C2\SC(=O)N(CCC(=O)N3CCN(C)CC3)C2=O)cc1 | 5.35% (inactive)
12 | Cc1cc2nc(C3CCCN(C(=O)NCc4ccccc4)C3)[nH]c2cc1C (stereo not drawn) | 35.4% (active)
13 | CCCCC1=CC2=C(c3ccco3)C(=O)C(C)(OC(=O)c3ccc(OC)cc3)C(=O)C2=CN1CCc1ccccn1 (stereo not drawn) | 25.8% (active)
14 | CC[N+](C)(C)c1cccc(O)c1 | 3.39% (inactive)
15 | O=C(Cc1ccccc1Cl)Nc1cccnc1 | 22.6% (active)
16 | O=c1c2ccccc2nc2n1CCCN2 | 17.2% (active)
17 | O=C(N/N=C\c1c(O)ccc2ccccc12)c1cncc(Br)c1 | 20% (active)
18 | Nc1nc(NCc2ccco2)nc(N2CCCCCC2)c1[N+](=O)[O-] | 6.31% (inactive)
19 | Cn1cc(/C=C/c2cc[n+](C)cc2)c2cc(Cl)ccc21 | 3.84% (inactive)
20 | Brc1ccc(C2=CC(c3cccs3)n3ncnc3N2)cc1 (stereo not drawn) | 8.78% (inactive)
21 | CC[n+]1c(/C=C2\Sc3ccccc3N2C)ccc2cccc(C)c21 | 6.15% (inactive)
22 | Cc1ccc(NC(=O)Cn2ccnc2)cc1C | 6.24% (inactive)
23 | Cc1cc(C=C2C(=O)c3ccccc3C2=O)c(C)n1-c1ccccc1 | 94.4% (active)
24 | Cc1cccc(OCCNc2ccc(C(F)(F)F)cc2[N+](=O)[O-])c1 | 159% (active)
25 | COc1ccccc1NS(=O)(=O)c1ccccc1C#N | 3.34% (inactive)

Row | Compound | activation
26 | N#C/C(=C/c1ccc(-c2ccccc2)o1)c1nc(-c2cccs2)cs1 | 105% (active)
27 | N#CCCN(C(=O)c1ccco1)c1ccccc1 | 4250% (active)
28 | COc1ccc(Br)cc1S(=O)(=O)Nc1ncccc1C | 68.3% (active)
29 | Cc1ccccc1-n1c(O)c(/C=C/C=Nc2ccccc2)c(=O)[nH]c1=O | 19.4% (active)
30 | O=C(CCC1CCCN(C(=O)C2=CCCC2)C1)N1CCN(c2ccccn2)CC1 (stereo not drawn) | 4.61% (inactive)
31 | Cc1cc(C)n(CC(O)COc2ccccc2)n1 (stereo not drawn) | 6.17% (inactive)
32 | O=C(Nc1cc2c3c(c1)CC(=O)N3CCC2)C1CC1 | 10.7% (inactive)
33 | Cc1cc(N2C(=O)C(O)=C(C(=O)c3cccs3)C2c2ccc(F)cc2)no1 (stereo not drawn) | 23.8% (active)
34 | Cc1cccc(C)c1-n1c(C)nn(-c2ncc(C(F)(F)F)cc2Cl)c1=O | 2.27% (inactive)
35 | CCOc1c2ccc(C(=O)NCc3ccc(C)cc3)cc2nn1CCOC | 0.03% (inactive)
36 | Cc1c(C=O)c2ccccn2c1C(=O)c1cccs1 | 6.64% (inactive)
37 | N#Cc1c(NCCCO)nc(-c2ccccc2)c2c1CCCC2 | 16.7% (active)
38 | O=C(O)CCCN1C(=O)/C(=C/c2cn(-c3ccccc3)nc2-c2cccs2)SC1=S | 150% (active)
39 | O=C(NC1CCCCC1)C(c1ccc(F)cc1)N(Cc1ccccc1)C(=O)CN1C(=O)c2ccccc2S1(=O)=O (stereo not drawn) | 165% (active)
40 | CCN(CC)c1ccc2cc(-c3nnc(-c4ccncc4)o3)c(=O)oc2c1 | 18.1% (active)
41 | C(=N\Nc1nnnn1-c1ccccc1)/c1ccncc1 | 6.05% (inactive)
42 | O/C(=C\c1nc2ccccc2[nH]1)c1cccs1 | 2.34% (inactive)
43 | O=C1/C(=C/c2ccc(N3CCCC3)cc2)NC(=S)N1C1CC1 | 1.84% (inactive)
44 | CC1=C(C)CC(C(=O)NNC(=O)c2cccc(Cl)c2)C(C(=O)O)C1 (stereo not drawn) | 10.7% (inactive)
45 | CC(=O)n1c(C=Nc2ccc(Cl)cc2)c(O)c2ccccc21 | 10.7% (inactive)
46 | COc1ccc(NC(=O)CSc2nncc3ccccc23)cc1 | 1.45% (inactive)
47 | C=CCOc1ccc(Br)cc1CNCC | 29.4% (active)
48 | COc1ccc(CN2CCN(C(=O)c3ccccc3F)CC2)c(OC)c1OC | 44.3% (active)
49 | O=C(NCc1ccco1)/C(=C\c1ccco1)NC(=O)c1ccc(Br)o1 | 72.9% (active)
50 | CN(C)/C=C1\SC(=S)N(c2ccc(Br)cc2)C1=O | 75.9% (active)

Row | Compound | activation
51 | Cc1c(C2Nc3ccccc3NC3=C2C(=O)CC(C)(C)C3)cnn1C (stereo not drawn) | 4.72% (inactive)
52 | CN(C)NC(=O)c1ccc([N+](=O)[O-])s1 | 31.3% (active)
53 | CCC1(CC)C(=O)Nc2ccccc21 | 5.14% (inactive)
54 | CCOC(=O)CCc1c(C)nc(-n2[nH]c(C)c(CCO)c2=O)[nH]c1=O | 6.36% (inactive)
55 | Cc1cc(C=C2C(=O)c3ccccc3C2=O)c(C)n1-c1ccc(Cl)cc1 | 13.3% (active)
56 | CC1CN/C(=C\C(=O)c2ccc(Br)cc2)C(=O)N1 (stereo not drawn) | 2.08% (inactive)
57 | Fc1ccc(CNCc2ccc(Br)cc2)cc1 | 10.4% (inactive)
58 | CC1=C(C(=O)OCCCCCl)C(c2cc3c(cc2Br)OCO3)NC(=O)N1 (stereo not drawn) | 7.44% (inactive)
59 | Cc1cc[n+](-c2[nH]c(=O)sc2/C=N/NC([S-])=Nc2ccccc2)cc1C | 6.12% (inactive)
60 | CCOc1ccc(C2OC34CCCCC3C(C#N)(C#N)C2(C#N)C(=N)O4)cc1OC (stereo not drawn) | 7.44% (inactive)
61 | COc1cccc(S(=O)(=O)Nc2cccc(C(=O)N3CCCCCC3)c2)c1 | -0.51% (inactive)
62 | Brc1ccc(C2=CC(c3ccco3)n3ncnc3N2)cc1 (stereo not drawn) | 7.55% (inactive)
63 | O=C1c2cccc3c(N4CCCCC4)ccc(c23)C(=O)N1c1ccccc1O | -0.04% (inactive)
64 | CCC(C)[C@H](NC(=O)N1CCC(C)CC1)C(=O)OC (stereo partly drawn) | 11.1% (inactive)
65 | O=C1Nc2ccccc2/C1=C/c1cnc(-c2ccccc2)[nH]1 | 92.3% (active)
66 | NS(=O)(=O)c1ccc(N2N=C(c3ccccc3)CC2c2ccccc2)cc1 (stereo not drawn) | 31% (active)
67 | O=C1CCC[C@@H]2C[C@@]3(C[C@@H]4CCN1[C@H]24)Nc1cc([N+](=O)[O-])ccc1NC3=NC1CCCCC1 | 41.2% (active)
68 | Cc1ccnc(N/C=C(\C#N)c2nc(-c3cccc(Br)c3)cs2)c1 | 27.5% (active)
69 | O=C(c1ccccc1)c1ccc(O)cc1O | 89.6% (active)
70 | CCN(CC)c1ccc(/C=C/c2cccc[n+]2C)c(OC)c1 | 63.4% (active)
71 | CN1CCN(S(=O)(=O)c2cccc(C(=O)Oc3cccc(Br)c3)c2)CC1 | 11.4% (inactive)
72 | O=C1N/C(=C\c2ccc(N3CCOCC3)c(F)c2)C(=O)N1Cc1ccccc1 | 5.84% (inactive)
73 | COC(=O)c1cc(NC(=O)c2ccccc2)c(=O)oc1C/C=N\OCc1ccc(Cl)cc1Cl | 3.6% (inactive)
74 | CCOC(=O)Cc1csc(NC(=O)c2sc3nc4cc(C)ccc4cc3c2N)n1 | 71.2% (active)
75 | COc1ccc(NC(=O)/C(C#N)=C\c2ccc(N3CCOCC3)o2)cc1 | 32.2% (active)

Row | Compound | activation
76 | CN1CCN(C2=CC3=CC(=C(C#N)C#N)CCC3CC2)CC1 (stereo not drawn) | 6.77% (inactive)
77 | Nc1cccc2c1C(=O)N(c1ccccc1)C2=O | 7.13% (inactive)
78 | CCN(CC(=O)Nc1ccccc1C(=O)NC1CC1)Cc1cccs1 | 89.2% (active)
79 | CC(C)C(C(=O)O)N1C(=O)/C(=C/c2cccn2C)SC1=S (stereo not drawn) | 21.6% (active)
80 | CC/C(=N/Nc1cccc(C)c1)c1cnnc(SC)n1 | 12.7% (active)
81 | CCCC(=O)NCCCc1nc2ccccc2n1C | 124% (active)
82 | O=C(c1ccccc1)N1CCN(C(=O)c2ccccc2)CC1 | 4.62% (inactive)
83 | Cc1ccc(NC(=O)/C(C#N)=C/c2ccc(C)s2)c(C)c1 | -3.42% (inactive)
84 | COc1ccc(C2OC34CCCCC3C(C#N)(C#N)C2(C#N)C(=N)O4)cc1 (stereo not drawn) | 5.98% (inactive)
85 | Cc1ccc(C(=O)/C=C/c2cn(CC(O)CN3CCOCC3)c3ccccc23)cc1 (stereo not drawn) | -2.05% (inactive)
86 | Cn1c(/C(C#N)=C/c2ccc(-c3ccc(S(N)(=O)=O)cc3)o2)nc2ccccc21 | 9.43% (inactive)
87 | CCc1ccc(C(=O)NNC(=O)c2cccc(N3C(=O)CCC3=O)c2)cc1 | 34.6% (active)
88 | COc1ccc2cc(CN(CC3CCCO3)C(=S)NCc3ccco3)c(=O)[nH]c2c1 (stereo not drawn) | 1.66% (inactive)
89 | OCCN=C1CCCc2c1[nH]c1ccc(Cl)cc21 | 10.9% (inactive)
90 | O=C(Cn1cnc2c(cnn2-c2ccccc2)c1=O)Nc1ccc(S(=O)(=O)N2CCOCC2)cc1 | 31% (active)
91 | O=C(CN1C(=O)NC2(CCCCC2)C1=O)Nc1ccccc1Cl | 12.1% (active)
92 | CCCS(=O)(=O)N1CCC(C(=O)NCCCN2CCC(Cc3ccccc3)CC2)CC1 | 6.98% (inactive)
93 | CCN1CC=C2C(C#N)=C(N)C(C#N)(C#N)C(c3cc(Cl)ccc3Cl)C2C1 (stereo not drawn) | 253% (active)
94 | CC(C)(C)c1ccc(C(=O)NC(=S)Nc2ccc(N3CCOCC3)cc2)cc1 | 0.7% (inactive)
95 | Cc1cc(C)c[n+](-c2[nH]c(=O)sc2/C=N/NC([S-])=Nc2ccccc2)c1 | -0.42% (inactive)
96 | COC(=O)N1c2ccccc2CCc2ccccc21 | 8.65% (inactive)
97 | CCOC(=O)c1c(NCC(C)C)c2ccccc2[nH]c1=O | 183% (active)
98 | CCOC(=O)C(CCCCCCC(NC(C)=O)(C(=O)OCC)C(=O)OCC)(NC(C)=O)C(=O)OCC | 9.57% (inactive)
